According to ChEMBL document CHEMBL4304816, “A Novel Biphenyl-based Chemotype of Retinoid X Receptor Ligands Enables Subtype and Heterodimer Preferences” (ACS Med Chem Lett, 2019):
≈ marks a conversion by molar mass, not a printed value. Calls of active or inactive are those of the source. The calls are words filed in the database; no cut-off is given here.

What was measured:
[1] = biological target: T1, Retinoic acid receptor RXR-gamma (Homo sapiens) (UniProt P48443); assay: Agonist activity at Gal4-LBD fused RXRgamma (unknown origin) expressed in HEK293T cells at 0.1 to 3 uM after 14 to 16 hrs in presence of RXR antagonist HX531 by dual-Glo luciferase reporter gene assay; format: cell-based
T1 sequence (whole entry): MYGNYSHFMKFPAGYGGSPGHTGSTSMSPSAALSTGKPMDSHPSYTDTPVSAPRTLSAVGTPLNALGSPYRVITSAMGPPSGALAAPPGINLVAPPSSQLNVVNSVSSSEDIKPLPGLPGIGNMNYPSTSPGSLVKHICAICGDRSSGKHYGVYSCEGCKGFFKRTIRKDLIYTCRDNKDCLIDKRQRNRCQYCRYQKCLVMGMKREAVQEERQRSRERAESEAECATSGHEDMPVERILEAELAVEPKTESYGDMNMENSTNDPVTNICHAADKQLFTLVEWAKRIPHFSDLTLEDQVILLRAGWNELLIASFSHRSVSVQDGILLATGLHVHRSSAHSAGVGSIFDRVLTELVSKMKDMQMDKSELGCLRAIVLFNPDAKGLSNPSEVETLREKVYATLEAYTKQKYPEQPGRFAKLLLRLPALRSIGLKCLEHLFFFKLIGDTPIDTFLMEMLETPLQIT

[2] = biological target: T2, Retinoic acid receptor RXR-alpha (Homo sapiens) (UniProt P19793); assay: Agonist activity at Gal4-LBD fused RXRalpha (unknown origin) expressed in HEK293T cells at 0.1 to 3 uM after 14 to 16 hrs in presence of RXR antagonist HX531 by dual-Glo luciferase reporter gene assay; format: cell-based
T2 sequence (whole entry): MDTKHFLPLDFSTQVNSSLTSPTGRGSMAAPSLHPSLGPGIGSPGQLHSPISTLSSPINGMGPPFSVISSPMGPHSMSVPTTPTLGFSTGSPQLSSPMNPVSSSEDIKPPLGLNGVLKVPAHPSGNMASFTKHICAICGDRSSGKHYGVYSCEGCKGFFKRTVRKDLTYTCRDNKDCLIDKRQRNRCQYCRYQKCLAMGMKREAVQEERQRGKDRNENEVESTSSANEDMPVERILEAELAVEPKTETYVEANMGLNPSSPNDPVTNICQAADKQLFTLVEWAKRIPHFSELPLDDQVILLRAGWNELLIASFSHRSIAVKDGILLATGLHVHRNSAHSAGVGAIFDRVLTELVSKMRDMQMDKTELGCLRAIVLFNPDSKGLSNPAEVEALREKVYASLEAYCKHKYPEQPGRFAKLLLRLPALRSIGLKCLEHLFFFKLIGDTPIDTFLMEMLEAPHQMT

Homo sapiens [3] = species on record: Homo sapiens; assay: Agonist activity at full-length human PPARgamma/RXR expressed in HEK293T cells at 5 uM after 14 to 16 hrs in presence of 1 uM rosiglitazone by dual-glo luciferase reporter gene assay relative to rosiglitazone; format: cell-based
Procedure, shortened: (§1)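 Synergy format: the test compound was co-applied with the partner-receptor reference agonist at 1 μM, either T0901317 (RXR:LXR) or rosiglitazone (RXR:PPARγ). Relative synergistic activation was derived from three independent experiments, each in duplicate; mean reported.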

[4] = biological target: T3, Retinoic acid receptor RXR-beta (Homo sapiens) (UniProt P28702); assay: Agonist activity at Gal4-LBD fused RXRbeta (unknown origin) expressed in HEK293T cells at 0.1 to 3 uM after 14 to 16 hrs in presence of RXR antagonist HX531 by dual-Glo luciferase reporter gene assay; format: cell-based
T3 sequence (whole entry): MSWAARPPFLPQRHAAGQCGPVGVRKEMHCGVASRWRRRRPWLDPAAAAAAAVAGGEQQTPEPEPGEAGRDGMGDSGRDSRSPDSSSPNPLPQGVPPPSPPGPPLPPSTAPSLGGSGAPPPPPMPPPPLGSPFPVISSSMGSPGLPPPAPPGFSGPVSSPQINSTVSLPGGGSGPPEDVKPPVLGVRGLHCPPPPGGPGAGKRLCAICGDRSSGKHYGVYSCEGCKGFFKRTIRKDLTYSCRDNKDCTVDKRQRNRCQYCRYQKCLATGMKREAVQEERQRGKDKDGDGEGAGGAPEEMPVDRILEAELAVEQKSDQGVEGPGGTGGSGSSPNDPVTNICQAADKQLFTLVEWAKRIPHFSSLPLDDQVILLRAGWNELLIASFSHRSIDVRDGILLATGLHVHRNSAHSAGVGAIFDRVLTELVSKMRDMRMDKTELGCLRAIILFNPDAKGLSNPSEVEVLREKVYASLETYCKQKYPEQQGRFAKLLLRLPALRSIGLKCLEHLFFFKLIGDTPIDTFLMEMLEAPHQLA

[5] = biological target: T4, Retinoic acid receptor RXR-gamma (Homo sapiens, UniProt P48443); assay: Agonist activity at Gal4-LBD fused RXRgamma (unknown origin) expressed in HEK293T cells after 14 to 16 hrs by dual-Glo luciferase assay; format: cell-based
T4 sequence (P48443 whole entry): T1 sequence (whole entry)
Procedure, shortened: (§2)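 Gal4-hybrid RXRα/β/γ reporter gene assays in HEK293T cells. Fold activation is the maximal fold activation versus 0.1% DMSO.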

[6] = Agonist activity at full-length human RXR/LXR expressed in HEK293T cells at 5 uM after 14 to 16 hrs by dual-glo luciferase reporter gene assay relative to untreated control; format: cell-based; conditions: HEK-293T, read-out: Activity
Procedure, shortened: (§3)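 RXR:LXR or RXR:PPARγ heterodimer reporter assay with test compound alone. Activation expressed relative to 0.1% DMSO vehicle. Three independent experiments, each in duplicate; mean reported.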

[7] = biological target: T5, Retinoic acid receptor RXR-beta (Homo sapiens, UniProt P28702); assay: Agonist activity at Gal4-LBD fused RXRbeta (unknown origin) expressed in HEK293T cells after 14 to 16 hrs by dual-Glo luciferase assay; format: cell-based; procedure, shortened: as §2
T5 sequence (P28702 whole entry): T3 sequence (whole entry)

[8] = biological target: T6, Retinoic acid receptor RXR-alpha (Homo sapiens, UniProt P19793); assay: Agonist activity at Gal4-LBD fused RXRalpha (unknown origin) expressed in HEK293T cells after 14 to 16 hrs by dual-Glo luciferase assay; format: cell-based; procedure, shortened: as §2
T6 sequence (P19793 whole entry): T2 sequence (whole entry)

Homo sapiens [9] = species on record: Homo sapiens; assay: Agonist activity at full-length human PPARgamma/RXR expressed in HEK293T cells at 5 uM after 14 to 16 hrs by dual-glo luciferase reporter gene assay relative to untreated control; format: cell-based; procedure, shortened: as §3
[10] = Agonist activity at full-length human RXR/LXR expressed in HEK293T cells at 5 uM after 14 to 16 hrs in presence of 1 uM T0901317 by dual-glo luciferase reporter gene assay relative to T0901317; format: cell-based; conditions: HEK-293T, read-out: Activity; procedure, shortened: as §1
[11] = Agonist activity at full-length human RXR/LXR expressed in HEK293T cells at 1 uM after 14 to 16 hrs by dual-glo luciferase reporter gene assay relative to untreated control; format: cell-based; conditions: HEK-293T, read-out: Activity; procedure, shortened: as §3
[12] = Agonist activity at full-length human RXR/LXR expressed in HEK293T cells at 0.3 uM after 14 to 16 hrs in presence of 1 uM T0901317 by dual-glo luciferase reporter gene assay relative to T0901317; format: cell-based; conditions: HEK-293T, read-out: Activity; procedure, shortened: as §1
[13] = Agonist activity at full-length human RXR/LXR expressed in HEK293T cells at 0.3 uM after 14 to 16 hrs by dual-glo luciferase reporter gene assay relative to untreated control; format: cell-based; conditions: HEK-293T, read-out: Activity; procedure, shortened: as §3
Homo sapiens [14] = species on record: Homo sapiens; assay: Agonist activity at full-length human PPARgamma/RXR expressed in HEK293T cells at 0.3 uM after 14 to 16 hrs in presence of 1 uM rosiglitazone by dual-glo luciferase reporter gene assay relative to rosiglitazone; format: cell-based
Procedure, shortened: (§4)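 RXR:PPARγ heterodimer reporter assay run with reference PPARγ agonist rosiglitazone (1 μM) co-applied. Read-out is mean relative synergistic activation, from three independent experiments each run in duplicate.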

[15] = Solubility of compound at 3 mg after 24 hrs by HPLC analysis; format: physicochemical
Homo sapiens [16] = species on record: Homo sapiens; assay: Agonist activity at full-length human PPARgamma/RXR expressed in HEK293T cells at 0.3 uM after 14 to 16 hrs by dual-glo luciferase reporter gene assay relative to untreated control; format: cell-based
Procedure, shortened: (§5)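 RXR:PPARγ heterodimer reporter assay in HEK293T cells with test compound alone. Mean relative activation is taken versus 0.1% DMSO, from three independent experiments each run in duplicate.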

[17] = Agonist activity at full-length human RXR/LXR expressed in HEK293T cells at 10 uM after 14 to 16 hrs by dual-glo luciferase reporter gene assay relative to untreated control; format: cell-based; conditions: HEK-293T, read-out: Activity; procedure, shortened: as §3
Homo sapiens [18] = species on record: Homo sapiens; assay: Agonist activity at full-length human PPARgamma/RXR expressed in HEK293T cells at 10 uM after 14 to 16 hrs in presence of 1 uM rosiglitazone by dual-glo luciferase reporter gene assay relative to rosiglitazone; format: cell-based; procedure, shortened: as §4
[19] = Metabolic stability in Wistar rat liver microsomes at 10 uM preincubated for 5 mins followed by microsomes addition in presence of NADPH measured up to 60 mins by HPLC analysis; format: ADME, Microsome; conditions: 1 h
Homo sapiens [20] = species on record: Homo sapiens; assay: Agonist activity at full-length human PPARgamma/RXR expressed in HEK293T cells at 10 uM after 14 to 16 hrs by dual-glo luciferase reporter gene assay relative to untreated control; format: cell-based; procedure, shortened: as §5
[21] = Agonist activity at full-length human RXR/LXR expressed in HEK293T cells at 10 uM after 14 to 16 hrs in presence of 1 uM T0901317 by dual-glo luciferase reporter gene assay relative to T0901317; format: cell-based; conditions: HEK-293T, read-out: Activity; procedure, shortened: as §1
Homo sapiens [22] = species on record: Homo sapiens; assay: Agonist activity at full-length human RXR/PPARgamma expressed in HEK293T cells at 1 uM after 14 to 16 hrs by dual-glo luciferase reporter gene assay relative to untreated control; format: cell-based; procedure, shortened: as §3
[23] = biological target: T1, Retinoic acid receptor RXR-gamma (Homo sapiens); assay: Agonist activity at Gal4-LBD fused RXRgamma (unknown origin) expressed in HEK293T cells at 30 uM after 14 to 16 hrs by dual-Glo luciferase assay; format: cell-based
[24] = Agonist activity at full-length human RXR/LXR expressed in HEK293T cells at 25 uM after 14 to 16 hrs by dual-glo luciferase reporter gene assay relative to untreated control; format: cell-based; conditions: HEK-293T, read-out: Activity; procedure, shortened: as §3
[25] = Agonist activity at full-length human RXR/LXR expressed in HEK293T cells at 25 uM after 14 to 16 hrs in presence of 1 uM T0901317 by dual-glo luciferase reporter gene assay relative to T0901317; format: cell-based; conditions: HEK-293T, read-out: Activity; procedure, shortened: as §1
Homo sapiens [26] = species on record: Homo sapiens; assay: Agonist activity at full-length human PPARgamma/RXR expressed in HEK293T cells at 25 uM after 14 to 16 hrs by dual-glo luciferase reporter gene assay relative to untreated control; format: cell-based; procedure, shortened: as §5

CC(C)(C)c1cc(-c2ccc(CC(=O)O)cc2)cc(C(C)(C)C)c1
Activity [1]: inactive | Activity [2]: inactive | Activity (Homo sapiens [3]): 108% | Activity [4]: inactive | EC50 [5]: 3300 nM | activity at 5 µM [6]: 89% | EC50 [7]: 800 nM | EC50 [8]: 470 nM | Activity (Homo sapiens [9]): 173% | activity at 5 µM [10]: 82%

O=S(=O)(c1ccccc1)N(CC(F)(F)F)c1ccc(C(O)(C(F)(F)F)C(F)(F)F)cc1 [T091317]
activity at 1 µM [11]: 380%

C=C(c1ccc(C(=O)O)cc1)c1cc2c(cc1C)C(C)(C)CCC2(C)C [BEXAROTENE]
activity at 0.3 µM [12]: 665% | activity at 0.3 µM [13]: 200% | Activity (Homo sapiens [14]): 423% | solubility at 24 h [15]: 0.3 µg/mL (≈ 0.861 µM) | Activity (Homo sapiens [16]): 330%

O=C(O)Cc1ccc(-c2cc(C(F)(F)F)cc(C(F)(F)F)c2)cc1
Activity [1]: inactive | activity at 10 µM [17]: 132% | Activity (Homo sapiens [18]): 154% | Stability [19]: Stable | Activity [2]: inactive | Activity [4]: inactive | EC50 [5]: 220 nM | Activity (Homo sapiens [20]): 267% | solubility at 24 h [15]: 1.15 µg/mL (≈ 3.3 µM) | EC50 [7]: 150 nM | EC50 [8]: 80 nM | activity at 10 µM [21]: 127%

CN(CCOc1ccc(CC2SC(=O)NC2=O)cc1)c1ccccn1 (stereo not given)
Activity (Homo sapiens [22]): 224%

O=C(O)c1cccc(-c2cc(Cl)cc(Cl)c2)c1
Activity [23]: inactive | activity at 25 µM [24]: 67% | EC50 [7]: 13100 nM | EC50 [8]: 15500 nM | activity at 25 µM [25]: 42% | Activity (Homo sapiens [26]): 82%
